Assay results taken from PubChem BioAssay AID651783 (The Scripps Research Institute Molecular Screening Center, 2012).
In all, about 2,400 compounds went through this assay and about 2,000 (83%) were called active. So high a share suggests a set chosen from earlier hits. The list is a sample of the results. Unmarked numbers belong to inactive results.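 Rule for the calls: active = activation above a cutoff set at the run's mean compound activation plus 3 SD (cut at about 39% in these data); inactive = the rest.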

target: Trace amine-associated receptor 1 (Homo sapiens) (UniProt Q96RJ0); assay: human TAAR1 agonists, retest of hits, confirmation, Fluo-8 calcium fluorescence, CHO RD-HGA16 cells (AID 651783); conditions: CHO RD-HGA16 TAAR1, Fluo-8 calcium fluorescence; at 3 µM; hits give high values; scaled: DMSO 0%, maximal phenethylamine 100%;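 note: promiscuous G-alpha-16 overexpression reroutes TAAR1 signalling from cAMP to calcium; peak fluorescence divided by basal pre-compound fluorescence per well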
How it was run: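 System: hTAAR1/Gα16 CHO (RD-HGA16) cell line | Compound: Single nominal final dose of 3 µM per compound | Schedule: Fluo-8 dye loading 75 min 37 °C, then 30 min room temperature | Technique: Fluo-8 calcium signal, kinetic fluorescence read | Read-out: % activation from max-to-basal fluorescence ratio, DMSO-to-PEA scaled | Replicates: Triplicate wells per compound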

Chain of Trace amine-associated receptor 1 (Homo sapiens) (Q96RJ0 whole entry, looked up): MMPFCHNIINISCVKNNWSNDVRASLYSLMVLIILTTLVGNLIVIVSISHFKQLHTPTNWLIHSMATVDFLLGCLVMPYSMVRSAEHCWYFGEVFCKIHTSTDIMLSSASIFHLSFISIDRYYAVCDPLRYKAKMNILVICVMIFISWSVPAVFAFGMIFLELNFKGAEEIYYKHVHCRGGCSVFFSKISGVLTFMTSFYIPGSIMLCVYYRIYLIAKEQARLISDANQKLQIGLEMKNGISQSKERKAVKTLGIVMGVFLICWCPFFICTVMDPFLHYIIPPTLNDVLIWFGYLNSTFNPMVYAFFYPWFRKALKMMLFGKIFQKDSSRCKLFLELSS

Row | SMILES | activation
1 | COc1ccc(NC(=O)C(=O)NCC(c2ccco2)N2CCc3ccccc3C2)cc1 (configuration not stated) | 40.5% (active)
2 | CCCCCc1c(-c2ccc(OC)c(OC)c2)ncn1CCc1ccccc1OC | 98.3% (active)
3 | Cc1cc2nc3c(=O)[nH]c(=O)nc-3n(C[C@H](O)[C@H](O)[C@H](O)CO)c2cc1C | 121% (active)
4 | CCCSc1nc2c(c(=O)n(C)c(=O)n2C)n1Cc1ccc(C)cc1 | 61% (active)
5 | COc1ccc(C(=O)NC(=S)NNC(=O)c2c(-c3ccccc3)noc2C)cc1 | 93% (active)
6 | Cc1ccc(O)c(NC(=S)NC(=O)COc2ccc(Br)cc2)c1 | 129% (active)
7 | Cc1c(CNCCc2ccccc2)c(C(=O)O)c(C)n1-c1ccccc1 | 88.8% (active)
8 | Cc1onc(-c2ccccc2)c1C(=O)NNC(=S)NC(=O)c1ccc(F)cc1 | 127% (active)
9 | O=C1C=C(c2ccc(Cl)cc2)C(=O)N1Nc1ccccc1 | 58.5% (active)
10 | CC(C)(C)CC(=O)Nc1nc(C(N)Cc2ccc(C(F)(F)F)cc2)cs1 (configuration not stated) | 99% (active)
11 | O=C1CCCN2N=C(SCC(=O)Nc3ccc(Br)cc3)SC2=N1 | 55.6% (active)
12 | CCCn1c(O)c(CN2CCCC(C)C2)c(C)c(C#N)c1=O (configuration not stated) | 85% (active)
13 | S=C(Nc1ccc(Br)cc1)NC1CCN(Cc2ccccc2)CC1 | 62.4% (active)
14 | NC(c1ccccc1)c1csc(NC(=O)Nc2cccc(C(F)(F)F)c2)n1 (configuration not stated) | 61.4% (active)
15 | O=C(Nc1ccncc1)Nc1ccc(F)cc1 | 83.6% (active)
16 | CCCOc1ccc(-c2c(C(=O)N/N=C/c3ccco3)nnn2-c2nonc2N)cc1 | 73.1% (active)
17 | Cc1ccn2c(=O)c(C(=O)NCCC3=CCCCC3)c(O)nc2c1 | 106% (active)
18 | CCCCCc1c(-c2cccc(Br)c2)ncn1CCc1ccccc1OC | 37.5% (active)
19 | c1ccc2c(c1)OCC(CNc1ncnc3nc[nH]c13)O2 (configuration not stated) | 210% (active)
20 | Cc1ccc(NC(=O)CCN2CCc3ccccc3C2)cc1 | 88.5% (active)
21 | CN(C)c1ccc(/C=C2\NC(=S)N(Cc3ccccc3)C2=O)cc1 | 51.1% (active)
22 | Cc1ccc(Sc2cc(N3CCOCC3)nc(-c3ccccc3)n2)cc1 | 19.1%
23 | Cc1ccccc1NC(=S)NC(=O)Cc1ccc(Cl)cc1 | 85.2% (active)
24 | O=C(Nc1cccc(NC(=O)c2ccc(Br)cc2)c1)c1ccccc1 | 5.69%
25 | O=C(Nc1ccccc1)Nc1nnc(COc2ccccc2F)s1 | 71.7% (active)
26 | CCCc1ccc(OCC(=O)NNC(=S)NC(=O)c2ccco2)cc1 | 93.8% (active)

Row | SMILES | activation
27 | Nc1cccc2c1C(=O)N(Cc1nnc(-c3ccccc3Br)o1)C2=O | 100% (active)
28 | Fc1ccc(NC(=S)N2CCc3[nH]c4ccccc4c3C2)cc1 | 32.8%
29 | O=Cc1c(NCCc2cccc(F)c2)c2ccccc2[nH]c1=O | 78.3% (active)
30 | O=C1CCCC(O)=C1C=NCCc1ccccc1 | 74.5% (active)
31 | CCCc1cc(C(=O)Nc2ccc(C(=O)OC)cc2)cs1 | 1.29%
32 | COc1ccc2cc(-c3[nH]ncc3CNCCn3nc(C)cc3C)ccc2c1 | 57.6% (active)
33 | Nc1nnn(CC(=O)N/N=C/c2ccccc2)n1 | 61.6% (active)
34 | Cc1ccc(Cl)cc1N1CCN(C(=O)c2cccc3c(=O)c(C)c(-c4ccccc4)oc23)CC1 | 113% (active)
35 | c1ccc(Nc2nc(N3CCOCC3)c3ccccc3n2)cc1 | 93.8% (active)
36 | COCCCn1c(Cc2csc(Nc3cccc(Cl)c3)n2)nnc1SCC(=O)OC1CCCCC1 | -1.89%
37 | O=C(N[C@H](C(=O)N1CCC[C@H]1C(=O)NCCc1ccccc1Cl)c1ccccc1)c1ccccc1 | 83.6% (active)
38 | O=C(COC(=O)Cc1ccccc1F)NCCc1ccccc1 | 73% (active)
39 | CCc1c(-c2ccccc2OC)ncn1CCc1ccccc1OC | 82.6% (active)
40 | CCCCOc1ccc(CSC(=N)N)cc1[N+](=O)[O-] | 48% (active)
41 | O=[N+]([O-])c1cc(S(=O)(=O)NCCc2ccccn2)ccc1Cl | 76.4% (active)
42 | c1ccc(-c2csc(N3CCc4ccccc4C3)n2)cc1 | 81.8% (active)
43 | COc1ccc2c(c1)OC(O)(C(F)(F)C(F)F)CC2=O (configuration not stated) | 38.7% (active)
44 | CC(Oc1ccc(Cl)cc1)C(=O)OCC(=O)Nc1ncc(Cl)cc1Cl (configuration not stated) | 30.3%
45 | CCCC1CCC(=NNC(=S)NCCc2ccccc2)CC1 (configuration not stated) | 73.7% (active)
46 | Cc1cc(=O)oc2c(C)c(OCC(=O)NCCN3CCOCC3)ccc12 | 2.28%
47 | O=C(NNC(=S)NC(=O)c1cn(-c2ccccc2)nc1-c1ccccc1)c1ccncc1 | 103% (active)
48 | Oc1ccc2ccc3cccc[n+]3c2c1 | 60.5% (active)
49 | O=C(Nc1ccc(F)cc1)Nc1nnc([C@H]2C[C@H](O)[C@@H](CO)O2)s1 | 52.9% (active)
50 | CC(=O)Oc1ccc(Cn2c(C)c(C(=O)NCc3ccc(C#N)cc3)sc2=O)cc1 | 113% (active)
51 | S=C(NCCc1ccccc1)N1CCn2cccc2C1c1ccncc1 (configuration not stated) | 95% (active)
52 | COc1ccc(OC)c(NC(=S)N2CCc3ccccc3C2)c1 | 87.5% (active)
